Assays:
[1] = organism: Rattus norvegicus; assay: Antiinflammatory activity against adjuvant induced arthritis in male charles river rats; type: functional
[2] = test system: Rattus norvegicus; assay: Safety assessment in adjuvant induced arthritis rat model (AA),day 18,po; type: functional; details: 432 h
[3] = Ratio (12-day no effect/AA ED50) of the compound; type: functional
Summary of the method: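 Maximum no-effect dose from the 12-day study divided by the adjuvant arthritis ED50. […] Read-outs were mortality, pharmacologic or toxic signs, body and organ weights and gross necropsy.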

[4] = organism: Rattus norvegicus; assay: Compound was evaluated for 12 day tolerance in long evans rats; type: functional
[5] = test system: Rattus norvegicus; assay: (§1) Safety assessment in car paw assay, po; type: functional
[6] = organism: Rattus norvegicus; assay: Maximum tolerated dose for 12 days in long evans rats; type: functional
[7] = test system: Rattus norvegicus; assay: Safety assessment in adjuvant induced arthritis rat model (AA),po; type: functional
[8] = TD50/ED50 value of the compound; type: functional
Summary of the method: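 Ratio of the GI lesion TD50 to the established adjuvant arthritis paw ED50, both measured orally in rats.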

[9] = organism: Mus musculus; assay: Effective dose of compound against analgesia was determined by phenylquinone writhing assay
[10] = organism: Rattus norvegicus; assay: Activity in the nonestablished adjuvant-induced arthritis model; type: functional
[11] = Gastrointestinal safety of a compound relative to indomethacin and piroxicam in rats; type: ADME, organism-based; details: rat, in vivo
Summary of the method: (§2)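 Male Sprague-Dawley rats (~165 g) received a single oral dose of drug or vehicle. Stomach and small intestine were examined for mucosal lesions under a 10× dissecting microscope in coded, randomized order. Any single lesion counted as positive. TD50 was calculated by the moving-average method.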

[12] = Volume of distribution at dose of 12.2 uM/kg, iv; type: ADME, organism-based; details: in vivo
[13] = Elimination half life at dose of 12.2uM/kg, po; details: in vivo
[14] = Gastrointestinal safety of a compound relative to indomethacin and piroxicam; type: ADME; summary of the method: as §2
[15] = Maximum blood level reached after an iv dose of 12.2 uM/kg; type: ADME, organism-based; set-up: dose 12.2 uM/kg, route intravenous; details: in vivo
[16] = Elimination half life at dose of 12.2 uM/kg, iv; type: ADME, organism-based; details: in vivo
[17] = biological target: T1, Polyunsaturated fatty acid 5-lipoxygenase (Rattus norvegicus, UniProt P12527); assay: Inhibitory activity against rat basophilic leukemia 5-lipoxygenase
T1 sequence (P12527 whole entry): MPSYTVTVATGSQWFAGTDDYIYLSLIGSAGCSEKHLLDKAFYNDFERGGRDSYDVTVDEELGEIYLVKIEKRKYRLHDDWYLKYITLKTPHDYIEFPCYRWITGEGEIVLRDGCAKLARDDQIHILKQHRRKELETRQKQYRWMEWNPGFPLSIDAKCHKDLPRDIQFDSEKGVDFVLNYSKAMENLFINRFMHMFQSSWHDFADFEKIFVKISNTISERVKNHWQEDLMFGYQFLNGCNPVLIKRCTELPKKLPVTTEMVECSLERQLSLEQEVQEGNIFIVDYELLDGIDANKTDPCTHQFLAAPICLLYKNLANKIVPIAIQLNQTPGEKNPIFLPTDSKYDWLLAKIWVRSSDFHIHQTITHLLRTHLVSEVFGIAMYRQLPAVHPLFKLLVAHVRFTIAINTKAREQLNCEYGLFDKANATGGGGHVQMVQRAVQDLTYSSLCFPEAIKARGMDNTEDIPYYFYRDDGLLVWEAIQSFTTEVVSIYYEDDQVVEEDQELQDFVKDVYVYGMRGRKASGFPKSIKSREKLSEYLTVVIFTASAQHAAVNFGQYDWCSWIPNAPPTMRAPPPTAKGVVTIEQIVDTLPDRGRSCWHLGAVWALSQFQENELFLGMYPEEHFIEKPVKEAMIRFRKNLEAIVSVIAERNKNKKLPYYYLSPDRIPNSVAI

[18] = as §1; type: toxicity
[19] = organism: Mus musculus; assay: Activity in the mouse oral contact sensitivity model; type: functional
[20] = organism: Rattus norvegicus; assay: Effective dose required for prevention of nonestablished adjuvant arthritis model wih an oral paw 18-day; type: functional; details: 432 h

## Cn1c(Cl)c(Cl)c(-c2ccc(F)cc2)c1-c1ccc(S(C)(=O)=O)cc1
[1]
  ED50: 5 mg/kg

## CC(=O)n1c(Br)cc(-c2ccc(F)cc2)c1-c1ccc(S(C)(=O)=O)cc1
[1]
  ED50: 36.2 mg/kg

## CS(=O)(=O)c1ccc(-c2[nH]c(Cl)c(Br)c2-c2ccc(F)cc2)cc1
[1]
  ED50: 3.4 mg/kg

## Cn1c(SC#N)cc(-c2ccc(F)cc2)c1-c1ccc(S(C)(=O)=O)cc1
[1]
  ED50: > 27 mg/kg

## CS(=O)(=O)c1ccc(-c2[nH]c(F)c(F)c2-c2ccc(F)cc2)cc1
[1]
  ED50: 0.31 mg/kg

## CS(=O)(=O)c1ccc(-c2[nH]c(S(C)(=O)=O)cc2-c2ccc(F)cc2)cc1
[1]
  ED50: 36.6 mg/kg

## CS(=O)(=O)c1ccc(-c2[nH]ccc2-c2ccc(F)cc2)cc1
[1]
  ED50: > 100 mg/kg

## COc1ccc2c(c1)c(CC(=O)O)c(C)n2C(=O)c1ccc(Cl)cc1 [INDOMETHACIN]
[1]
  ED50: 0.3 mg/kg

## Cc1ccc(S(=O)(=O)n2c(Br)cc(-c3ccc(F)cc3)c2-c2ccc(S(C)(=O)=O)cc2)cc1
[1]
  ED50: > 9 mg/kg

## CS(=O)(=O)c1ccc(-c2[nH]c([N+](=O)[O-])cc2-c2ccc(F)cc2)cc1
[1]
  ED50: 9 mg/kg

## CSc1cc(-c2ccc(F)cc2)c(-c2ccc(S(C)(=O)=O)cc2)[nH]1
[2]
  ED50: 69.2 µM/kg
[3]
  Ratio: > 30
[1]
  ED50: 1.8 mg/kg
[4]
  no-effect dose: >99 µM/kg
[5]
  ED30: >276 µM/kg
[6]
  Max tolerated dose: >199 µM/kg
[7]
  ED50: 4.98 µM/kg
[8]
  TD50/ED50: > 83
[9]
  ED50: 46.3 mg/kg
[10]
  ED50: 25 mg/kg
[11]
  TD50: > 414 µmol/kg

## Cn1c(Br)cc(-c2ccc(F)cc2)c1-c1ccc(S(C)(=O)=O)cc1
[12]
  Vd: 10 L/kg
[13]
  half-life: 4.3 h
[14]
  TD50: > 416 µmol/kg
[1]
  ED50: 1.7 mg/kg
[15]
  Cmax: 2.9 uM l-1
[16]
  half-life: 13.7 h
[7]; read-out: ED50
  ED50: 3.43 µmol/kg
[8]
  TD50/ED50: > 100

## CS(=O)(=O)c1ccc(-c2[nH]c(I)c(I)c2-c2ccc(F)cc2)cc1
[1]
  ED50: 41.3 mg/kg

## CS(=O)(=O)c1ccc(-c2[nH]c(Br)c(Cl)c2-c2ccc(F)cc2)cc1
[1]
  ED50: 4.28 mg/kg

## CS(=O)(=O)c1ccc(-c2[nH]c(SC#N)cc2-c2ccc(F)cc2)cc1
[2]; read-out: ED50
  ED50: 18.8 µmol/kg
[14]
  TD50: > 335 µmol/kg
[1]
  ED50: 3.9 mg/kg
[17]
  IC50: 0.08 µM
[18]
  ED30: 268.5 µM/kg
[4]
  no-effect dose: >418 µM/kg
[6]
  Max tolerated dose: >418 µM/kg
[7]; read-out: ED50
  ED50: 10.5 µmol/kg
[19]
  ED35: 8 mg/kg
[20]
  ED50: 7 mg/kg

— ChEMBL document CHEMBL1127690, “Antiinflammatory 4,5-diarylpyrroles: synthesis and QSAR” (J Med Chem, 1994)
